Here are results for three molecules from ChEMBL document CHEMBL4118248, “Small Molecule Proprotein Convertase Subtilisin/Kexin Type 9 (PCSK9) Inhibitors: Hit to Lead Optimization of Systemic Agents” (J Med Chem, 2018).

The structures appear in SMILES notation.

Sequence of CYP2C9 (P11712 whole entry): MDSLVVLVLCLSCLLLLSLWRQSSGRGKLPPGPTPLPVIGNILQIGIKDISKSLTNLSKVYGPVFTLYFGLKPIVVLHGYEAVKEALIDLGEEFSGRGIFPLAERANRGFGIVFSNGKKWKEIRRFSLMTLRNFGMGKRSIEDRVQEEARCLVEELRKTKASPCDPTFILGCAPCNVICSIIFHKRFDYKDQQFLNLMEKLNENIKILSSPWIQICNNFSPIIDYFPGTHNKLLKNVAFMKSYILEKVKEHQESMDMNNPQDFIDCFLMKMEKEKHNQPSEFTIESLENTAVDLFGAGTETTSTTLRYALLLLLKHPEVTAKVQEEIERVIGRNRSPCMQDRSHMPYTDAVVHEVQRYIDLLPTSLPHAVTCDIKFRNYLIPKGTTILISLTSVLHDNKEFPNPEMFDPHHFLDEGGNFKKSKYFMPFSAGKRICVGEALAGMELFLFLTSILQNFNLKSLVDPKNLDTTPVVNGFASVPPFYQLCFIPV

One data set has as its target T1, 80S Ribosome (Homo sapiens) (UniProt P08865+P42677+P62753+P15880+P23396+P61247+P62701+P22090+P46782+P62081+P62241+P46781+P46783+P62280+P25398+P62277+P62263+P62841+P62244+P62249+P08708+P62269+P39019+P60866+P63220+P62266+P62847+P62851+P62854+P62979+P62857+P62273+P62861+P39023+P36578+P46777+Q02878+P18124+P62424+P62917+P32969+P27635+P62906+P62913+P30050+P26373+P40429+P50914+P61313+P18621+Q07020+Q02543+P84098+P46778+P35268+P62829+P62750+P83731+P61254+P61353+P46776+P46779+P47914+P62888+P62899+P62910+P49207+P42766+P18077+Q9Y3U8+P83881+P61927+P61513+P63173+P62891+P62945+P05388+P05386). In words: Binding affinity to 80S ribosome in human HuH7 cells assessed as inhibition of PCSK9 mRNA translation at 20 uM after overnight incubation by ELISA relative to control. In kind it is cell-based. The note with it: Huh-7. On the technique in general: In an ELISA, binding on a coated surface is turned into a signal by an enzyme label.
The inhibition is the drop in the measured response relative to a control, in per cent. As for `O=C(c1ccc(-n2nnc3cccnc32)cc1)N(c1ncccc1Cl)[C@H]1CCCNC1`, the inhibition came to 24%.

On to `O=C(c1ccc(-c2ccccc2)cc1)N(c1nccc2ccccc12)[C@@H]1CCCNC1`, for which the inhibition is 39%.

A further data set concerns the target T2, CYP1A2 (Homo sapiens, UniProt P05177).
T2 sequence (P05177 whole entry): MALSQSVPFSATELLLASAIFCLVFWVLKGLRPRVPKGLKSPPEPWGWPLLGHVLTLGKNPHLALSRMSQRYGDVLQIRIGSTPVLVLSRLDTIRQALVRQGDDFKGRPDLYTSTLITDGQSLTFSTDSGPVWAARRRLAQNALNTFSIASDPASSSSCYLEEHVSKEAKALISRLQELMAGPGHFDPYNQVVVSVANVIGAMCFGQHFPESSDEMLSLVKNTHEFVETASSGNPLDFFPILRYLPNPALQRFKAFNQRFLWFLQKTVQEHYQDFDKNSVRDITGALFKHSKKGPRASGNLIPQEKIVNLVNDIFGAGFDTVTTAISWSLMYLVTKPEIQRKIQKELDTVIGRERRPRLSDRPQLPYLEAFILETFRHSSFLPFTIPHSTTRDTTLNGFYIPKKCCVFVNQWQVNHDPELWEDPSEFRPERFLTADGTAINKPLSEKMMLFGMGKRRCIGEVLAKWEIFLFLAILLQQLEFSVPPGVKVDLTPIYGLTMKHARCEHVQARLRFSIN
In words: Inhibition of CYP1A2 (unknown origin) at 3 uM relative to control. In kind it is ADME.
Details: not given
Put shortly: (§1)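 Inhibition of CYP1A2, 2D6, 2C9 and 3A4 reported as IC50, or as percent inhibition at 3 µM.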
In the case of `COc1ccc(CCC(=O)N(c2nccc3ccccc23)[C@@H]2CCCNC2)cc1`, the inhibition at 3 µM was less than 20%.

The test system of another data set is Rattus norvegicus. In words: Toxicity in Crl:CD(SD) rat assessed as single cell necrosis in crypt cells in ileum at 50 mg/kg/day, po daily via gavage for 14 days measured on day 15 post last dose. It counts as organism-based. To be noted: in vivo, 336 h.
Turning to `O=C(c1ccc(-n2nnc3cccnc32)cc1)N(c1ncccc1Cl)[C@H]1CCCNC1`, the Activity result is “Non-Toxic”.

The target in another data set is 80S Ribosome. In words: Binding affinity to 80S ribosome in human HuH7 cells harboring pCMV-truncated human PCSK9 (1 to 152 residues)-proLuc assessed as inhibition of PCSK9 mRNA translation after overnight incubation by luciferase reporter gene assay. It counts as cell-based. To be noted: huh-7. The method, boiled down:
(§2)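 Huh7 cells stably carry human PCSK9 prodomain (aa 1-152) fused to firefly luciferase (aa 2-550) in pcDNA3.1, kept under 900 µg/mL Geneticin. Plated 10,000/well in phenol red-free DMEM/10% FBS and left 4 h, then compound added (top final 20 µM, 0.5% DMSO). Incubated overnight at 37 °C, luminescence read with SteadyGlo.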
What is called IC50 is the concentration that inhibits the measured activity by half. For `COc1ccc(CCC(=O)N(c2nccc3ccccc23)[C@@H]2CCCNC2)cc1`, the IC50 stood at 2.63 µM.

For a further data set, the target named is T1, 80S Ribosome (Homo sapiens). In words: Binding affinity to 80S ribosome in human HuH7 cells harboring pCMV-truncated human PCSK9 (1 to 152 residues)-proLuc assessed as inhibition of PCSK9 mRNA translation at 20 uM after overnight incubation by luciferase reporter gene assay relative to control. It counts as cell-based. To be noted: Huh-7. Put shortly:
as §2
In the case of `O=C(c1ccc(-n2nnc3cccnc32)cc1)N(c1ncccc1Cl)[C@H]1CCCNC1`, the inhibition stood at 61%.

With `O=C(c1ccc(-c2ccccc2)cc1)N(c1nccc2ccccc12)[C@@H]1CCCNC1`, the inhibition came out at 54%.

The target of the next data set is 80S Ribosome. In words: Binding affinity to 80S ribosome in human HuH7 cells assessed as inhibition of PCSK9 mRNA translation after overnight incubation by ELISA. In kind it is cell-based. The note with it: huh-7. Put shortly:
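Huh7 cells kept in high-glucose DMEM, 10% BSA-free FBS, 2 mM L-glutamine, pen/strep at 37 °C, 5% CO2. Plated 7,500/well with compound or vehicle and incubated overnight (16-20 h). Secreted PCSK9 in the medium read by AlphaLISA: two antibodies to different mature-PCSK9 epitopes, biotinylated antibody 3 nM final, acceptor beads 10 µg/mL, 0.5 h rt; streptavidin donor beads 40 µg/mL, 1 h rt.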
For the molecule `COc1ccc(CCC(=O)N(c2nccc3ccccc23)[C@@H]2CCCNC2)cc1`, the IC50 was 8.37 µM.

The next data set deals with Voltage-gated inwardly rectifying potassium channel KCNH2 (Homo sapiens, UniProt Q12809). In words: Inhibition of dofetilide binding to human ERG by fluorescence polarization assay.
Sequence of Voltage-gated inwardly rectifying potassium channel KCNH2 (Q12809 whole entry): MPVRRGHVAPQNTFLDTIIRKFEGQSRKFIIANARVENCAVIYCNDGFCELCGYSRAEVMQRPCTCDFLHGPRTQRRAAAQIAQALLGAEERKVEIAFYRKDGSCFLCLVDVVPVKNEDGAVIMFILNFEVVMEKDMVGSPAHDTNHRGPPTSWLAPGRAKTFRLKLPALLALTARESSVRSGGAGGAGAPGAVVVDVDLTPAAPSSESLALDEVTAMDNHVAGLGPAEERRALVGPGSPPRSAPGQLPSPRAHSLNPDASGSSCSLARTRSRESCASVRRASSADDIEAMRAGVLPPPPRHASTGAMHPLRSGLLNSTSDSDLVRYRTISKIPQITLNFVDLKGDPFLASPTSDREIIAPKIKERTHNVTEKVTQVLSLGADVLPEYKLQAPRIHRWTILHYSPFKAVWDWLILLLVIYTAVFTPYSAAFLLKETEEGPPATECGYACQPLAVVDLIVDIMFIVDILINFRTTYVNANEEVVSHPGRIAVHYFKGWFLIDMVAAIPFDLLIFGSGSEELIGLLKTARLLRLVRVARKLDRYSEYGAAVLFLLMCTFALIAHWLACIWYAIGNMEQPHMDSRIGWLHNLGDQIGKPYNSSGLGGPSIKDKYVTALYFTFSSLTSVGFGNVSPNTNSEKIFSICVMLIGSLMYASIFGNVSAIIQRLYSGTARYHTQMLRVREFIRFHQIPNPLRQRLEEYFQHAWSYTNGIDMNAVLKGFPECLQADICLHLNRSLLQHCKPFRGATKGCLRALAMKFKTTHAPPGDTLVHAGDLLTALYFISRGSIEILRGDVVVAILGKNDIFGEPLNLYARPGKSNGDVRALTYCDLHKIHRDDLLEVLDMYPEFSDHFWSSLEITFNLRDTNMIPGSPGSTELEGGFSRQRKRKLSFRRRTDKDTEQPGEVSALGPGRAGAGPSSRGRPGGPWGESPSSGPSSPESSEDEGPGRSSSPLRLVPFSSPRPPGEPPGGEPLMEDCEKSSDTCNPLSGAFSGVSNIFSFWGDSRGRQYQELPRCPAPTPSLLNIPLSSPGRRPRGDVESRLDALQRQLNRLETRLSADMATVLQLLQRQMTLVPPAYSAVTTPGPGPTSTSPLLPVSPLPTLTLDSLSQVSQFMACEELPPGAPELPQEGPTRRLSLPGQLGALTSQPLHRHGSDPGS
Details: not given
For orientation: Ki means the equilibrium dissociation constant of an inhibitor or competing ligand from its target. Low values mean a stronger hold on the target, high ones a looser hold on the target. Molecule `O=C(c1ccc(-c2ccccc2)cc1)N(c1nccc2ccccc12)[C@@H]1CCCNC1` came in with a Ki of 2.2 µM.

The molecule `COc1ccc(CCC(=O)N(c2nccc3ccccc23)[C@@H]2CCCNC2)cc1` came in with a Ki of 13 µM.

The target of another data set is CYP2D6 (Homo sapiens, UniProt P10635). In words: Inhibition of CYP2D6 (unknown origin) at 3 uM relative to control. It counts as ADME.
Sequence of CYP2D6 (P10635 whole entry): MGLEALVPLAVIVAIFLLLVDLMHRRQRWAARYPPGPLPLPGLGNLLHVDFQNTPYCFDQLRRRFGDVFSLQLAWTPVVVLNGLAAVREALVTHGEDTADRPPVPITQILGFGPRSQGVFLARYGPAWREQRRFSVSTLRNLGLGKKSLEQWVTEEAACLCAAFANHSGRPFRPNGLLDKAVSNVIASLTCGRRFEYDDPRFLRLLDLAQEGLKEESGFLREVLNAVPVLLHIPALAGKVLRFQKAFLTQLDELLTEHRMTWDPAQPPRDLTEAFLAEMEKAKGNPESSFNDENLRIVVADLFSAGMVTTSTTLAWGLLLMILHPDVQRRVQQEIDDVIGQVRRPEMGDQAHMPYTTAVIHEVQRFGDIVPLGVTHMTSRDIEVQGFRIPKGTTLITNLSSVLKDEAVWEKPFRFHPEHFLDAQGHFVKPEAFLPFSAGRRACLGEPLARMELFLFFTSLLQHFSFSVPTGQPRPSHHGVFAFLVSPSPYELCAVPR
Details: not given
The method, boiled down: as §1
The molecule `COc1ccc(CCC(=O)N(c2nccc3ccccc23)[C@@H]2CCCNC2)cc1` displayed an inhibition at 3 µM of less than 20%.

The next data set has as its target CYP2C9 (Homo sapiens, UniProt P11712). In words: Inhibition of CYP2C9 (unknown origin) at 3 uM relative to control. In kind it is ADME.
Details: not given
Put shortly:
as §1
As to `COc1ccc(CCC(=O)N(c2nccc3ccccc23)[C@@H]2CCCNC2)cc1`, the inhibition at 3 µM was less than 20%.

System in the next data set: not listed separately
In words: Intrinsic clearance in human liver microsomes. In kind it is ADME, microsome. To be noted: read-out: CLH. For orientation: Microsomes from liver hold many membrane-bound enzymes, among them those of drug oxidation.
Turning to `O=C(c1ccc(-c2ccccc2)cc1)N(c1nccc2ccccc12)[C@@H]1CCCNC1`, the microsomal CLint came out at 10.7 µL/min/mg.

As for `COc1ccc(CCC(=O)N(c2nccc3ccccc23)[C@@H]2CCCNC2)cc1`, the microsomal CLint is 20.6 µL/min/mg.

A further data set deals with CYP3A4 (Homo sapiens, UniProt P08684). In words: Inhibition of CYP3A4 (unknown origin) at 3 uM relative to control.
Sequence of CYP3A4 (P08684 whole entry): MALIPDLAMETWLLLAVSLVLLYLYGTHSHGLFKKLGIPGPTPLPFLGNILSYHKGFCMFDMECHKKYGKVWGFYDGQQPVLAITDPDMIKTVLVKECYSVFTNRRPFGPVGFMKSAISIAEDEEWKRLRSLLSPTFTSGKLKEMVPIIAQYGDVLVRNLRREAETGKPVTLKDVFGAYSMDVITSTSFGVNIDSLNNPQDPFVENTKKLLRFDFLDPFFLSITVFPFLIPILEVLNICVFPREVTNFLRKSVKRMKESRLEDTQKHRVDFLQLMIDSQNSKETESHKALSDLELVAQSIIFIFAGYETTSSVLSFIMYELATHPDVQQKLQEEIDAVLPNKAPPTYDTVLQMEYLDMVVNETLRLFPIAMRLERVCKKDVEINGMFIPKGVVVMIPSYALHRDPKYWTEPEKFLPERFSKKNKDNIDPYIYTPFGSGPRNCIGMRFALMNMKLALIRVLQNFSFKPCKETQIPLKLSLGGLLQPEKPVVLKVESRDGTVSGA
Details: not given
In kind it is ADME. Put shortly:
as §1
The molecule `COc1ccc(CCC(=O)N(c2nccc3ccccc23)[C@@H]2CCCNC2)cc1` yielded an inhibition at 3 µM of less than 20%.

For a further data set, the system named is Bone marrow cell. In words: Cytotoxicity against rat bone marrow cells assessed as reduction in cell viability after 72 hrs by CellTiter-Glo assay. It counts as cell-based.
Details: not given
For orientation: In ATP-based viability assays light output follows the ATP content of the culture.
As for `O=C(c1ccc(-n2nnc3cccnc32)cc1)N(c1ncccc1Cl)[C@H]1CCCNC1`, the IC50 was more than 20 µM.

Turning to `COc1ccc(CCC(=O)N(c2nccc3ccccc23)[C@@H]2CCCNC2)cc1`, the IC50 was more than 20 µM.

System in a further data set: not listed separately
In words: Intrinsic clearance in rat liver microsomes. It counts as ADME, microsome. The note with it: read-out: CLH.
Regarding `O=C(c1ccc(-c2ccccc2)cc1)N(c1nccc2ccccc12)[C@@H]1CCCNC1`, the microsomal CLint is 57.7 µL/min/mg.

For `COc1ccc(CCC(=O)N(c2nccc3ccccc23)[C@@H]2CCCNC2)cc1`, the microsomal CLint was more than 510 µL/min/mg.

For a further data set, the system named is Rattus norvegicus. In words: Toxicity in Crl:CD(SD) rat assessed as discolored/mottled liver at 50 mg/kg/day, po daily via gavage for 14 days measured on day 15 post last dose. In kind it is organism-based. To be noted: in vivo, 336 h. The method, boiled down:
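Male rats, 5 per group, given vehicle or compound at 50 mg/kg/day by oral gavage for 14 days. Mortality, clinical signs and hematology monitored throughout. Necropsy on day 15 with microscopy of bone marrow, ileum, duodenum, jejunum and liver. Toxicokinetics at 1, 3, 6 and 24 h post-dose on day 14.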
Turning to `O=C(c1ccc(-n2nnc3cccnc32)cc1)N(c1ncccc1Cl)[C@H]1CCCNC1`, the Activity entry was “Toxic”.

System in another data set: not listed separately
In words: Lipophilicity, log D of the compound by shake flask method. To be noted: octanol/water. In kind it is physicochemical. Put shortly: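 LogD measured by the shake-flask method.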
The term logD denotes the decadic logarithm of the distribution of all forms, ionised or not, between an organic phase and buffer at a given pH. Low readings indicate lower lipophilicity, high ones higher lipophilicity. With `O=C(c1ccc(-c2ccccc2)cc1)N(c1nccc2ccccc12)[C@@H]1CCCNC1`, the logD was determined as 2.5.

On to `COc1ccc(CCC(=O)N(c2nccc3ccccc23)[C@@H]2CCCNC2)cc1`, for which the log distribution coefficient (logD) worked out at 1.1.

System in a further data set: not listed separately
In words: Apparent permeability in RRCK cells. It counts as ADME, cell-based, Canis lupus familiaris, MDCKII-LE. To be noted: dog, MDCK. The method, boiled down: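 Passive permeability measured in RRCK cells, a modified Madin-Darby canine kidney line; Papp reported in 10^-6 cm/s.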
The Papp is a coefficient for how fast a substance crosses the barrier. In the case of `COc1ccc(CCC(=O)N(c2nccc3ccccc23)[C@@H]2CCCNC2)cc1`, the Papp was 5.4 ×10⁻⁶ cm/s.
